Measurements from publication PMC3839847 (Current topics in medicinal chemistry, 2012).

How the values were obtained:
CXCL12 = CXCL12 (Homo sapiens, UniProt P48061); test: 2D 1H-15N HSQC NMR titration, fragment binding to CXCL12; settings: for CXCL12 chemical shift perturbations: 2D NMR titration, no meaningful affinity value could be fitted; for LE: ligand efficiency: free energy of binding divided by number of non-hydrogen atoms (kcal/mol/non-hydrogen atom)
[1] = tested on: CXCL12-induced chemotaxis of THP-1 monocytes; test: in vitro chemotaxis assay, THP-1 monocytes with CXCL12; type: cell-based; settings: read-out: IC50 of chemotaxis to CXCL12, 10 nM CXCL12
Summary of the method: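 Chemotaxis in vitro used THP-1 monocytes, which express CXCR4 endogenously, exposed to CXCL12 with or without each tetrazole fragment.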

[2] = tested on: CCL2 (MCP-1), activates the CCR2 receptor; test: chemotaxis assay repeated with CCL2; type: cell-based; settings: data not shown

CXCL12 chemical shift perturbations (CXCL12)	Kd (CXCL12)	LE (CXCL12)	Structure (SMILES)	also measured
small chemical shift perturbations			CC(=O)Nc1ccccc1-c1nnn[nH]1 [Compound 10, N-(2-(1H-Tetrazol-5-yl)phenyl) acetamide]	
	126 ± 23 µM	0.25	O=C(Nc1ccccc1)Nc1cccc(-c2nnn[nH]2)c1 [Compound 17, 1-(3-(1H-tetrazol-5-yl)phenyl)-3-phenylurea]	
small chemical shift perturbations			CC(=O)Nc1cccc(-c2nnn[nH]2)c1 [Compound 12, N-(3-(1H-tetrazol-5-yl)phenyl)acetamide]	
	13 ± 7 µM	0.33	O=C(Nc1ccccc1-c1nnn[nH]1)c1ccccc1 [Compound 11, N-(2-(1H-Tetrazol-5-yl)phenyl)benzamide]	
	327 ± 92 µM	0.23	O=C(Nc1ccccc1)Nc1ccccc1-c1nnn[nH]1 [Compound 16, 1-(2-(1H-Tetrazol-5-yl)phenyl)-3-phenylurea]	
small chemical shift perturbations			CC(=O)Nc1ccc(-c2nnn[nH]2)cc1 [Compound 14, N-(4-(1H-tetrazol-5-yl)phenyl)acetamide]	
	24 ± 28 µM	0.30	O=C(Nc1ccccc1)Nc1ccc(-c2nnn[nH]2)cc1 [Compound 18, 1-(4-(1H-Tetrazol-5-yl)phenyl)-3-phenylurea]	
			O=C(Nc1ccc(-c2nn[nH]n2)cc1)Nc1cccc2ccccc12 [Compound 25]	IC50 [1]: 111 ± 24 µM; specificity for CXCL12- versus CCL2-induced migration [2]: specifically inhibits CXCL12-induced migration
	50 ± 16 µM	0.29	O=C(Nc1cccc(-c2nnn[nH]2)c1)c1ccccc1 [Compound 13, N-(3-(1H-tetrazol-5-yl)phenyl)benzamide]	
	64 ± 23 µM	0.29	O=C(Nc1ccc(-c2nnn[nH]2)cc1)c1ccccc1 [Compound 15, N-(4-(1H-tetrazol-5-yl)phenyl)benzamide]	
